Series [1] deals with T1, Muscarinic acetylcholine receptor M1 (Rattus norvegicus, UniProt P08482).
T1 sequence (P08482 whole entry): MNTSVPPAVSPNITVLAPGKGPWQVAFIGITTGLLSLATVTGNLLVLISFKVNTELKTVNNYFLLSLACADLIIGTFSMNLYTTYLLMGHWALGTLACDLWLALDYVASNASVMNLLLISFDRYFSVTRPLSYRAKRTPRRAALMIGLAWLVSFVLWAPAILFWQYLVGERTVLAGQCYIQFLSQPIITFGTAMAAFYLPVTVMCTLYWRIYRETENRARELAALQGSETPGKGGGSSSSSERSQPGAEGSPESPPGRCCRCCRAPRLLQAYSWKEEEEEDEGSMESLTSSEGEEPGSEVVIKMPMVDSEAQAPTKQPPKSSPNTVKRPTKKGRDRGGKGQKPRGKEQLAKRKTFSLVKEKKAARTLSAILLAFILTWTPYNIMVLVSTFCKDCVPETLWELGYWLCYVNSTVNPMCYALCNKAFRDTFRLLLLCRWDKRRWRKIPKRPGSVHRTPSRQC
The experiment in a line: In vitro receptor binding against Muscarinic acetylcholine receptor M1 in rat cerebral cortex was determined using [3H]pirenzepine. It counts as tissue-based. The method, boiled down:
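Rat cortex, heart or submandibular gland homogenates in Na+-Mg2+-HEPES pH 7.4, incubated 45 min at 30 °C with radioligand plus varying cold ligand. Separated by centrifugation, pellets washed and counted, in triplicate. KD from IC50 by nonlinear regression with Cheng–Prusoff correction; Hill slopes by linear regression.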

Series [2] concerns the target Muscarinic acetylcholine receptor M3 (Rattus norvegicus, UniProt P08483). The experiment in a line: In vitro receptor binding against Muscarinic acetylcholine receptor M3 in rat submandibular gland was determined using [3H]NMS.
Series [3] deals with Rattus norvegicus. Kind of series: In vivo activity against oxotremorine induced salivation in rat (iv).
The species entered for series [4] is Cavia porcellus. Kind of series: In vitro functional studies in guinea pig left atrium. As to conditions: Cardiac atrium.
Series [5] is filed under the species Cavia porcellus. Kind of series: In vitro functional studies in guinea pig ileum.
Series [6] concerns Rattus norvegicus. The experiment in a line: […] activity against carbachol-induced colonic spasms in rat (iv). Format: functional. The procedure, abridged: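 Compounds given iv 2 min before each spasmogen dose. Percent inhibition of pretreatment contractions; ED50 with 95% confidence limits from linear regression of log dose-response curves.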
Series [7] deals with T2, Muscarinic acetylcholine receptor M2 (Rattus norvegicus, UniProt P10980).
T2 sequence (P10980 whole entry): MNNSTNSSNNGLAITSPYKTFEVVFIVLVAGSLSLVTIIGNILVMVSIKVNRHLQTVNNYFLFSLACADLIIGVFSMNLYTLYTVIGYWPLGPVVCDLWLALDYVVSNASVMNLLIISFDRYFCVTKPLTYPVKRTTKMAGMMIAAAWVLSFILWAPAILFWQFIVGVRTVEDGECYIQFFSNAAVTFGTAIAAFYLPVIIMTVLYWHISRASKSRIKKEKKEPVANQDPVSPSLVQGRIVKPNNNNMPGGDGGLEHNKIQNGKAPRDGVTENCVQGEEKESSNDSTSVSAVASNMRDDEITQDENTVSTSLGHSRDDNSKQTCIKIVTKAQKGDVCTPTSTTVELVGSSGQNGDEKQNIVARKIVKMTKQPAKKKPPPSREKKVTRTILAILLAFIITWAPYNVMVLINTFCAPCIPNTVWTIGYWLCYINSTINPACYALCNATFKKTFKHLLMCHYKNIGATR
Kind of series: In vitro receptor binding against Muscarinic acetylcholine receptor M2 in rat heart was determined using [3H]NMS.

A short description of series [8]: pKa value was determined. It counts as physicochemical. The method, boiled down: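 Macroscopic pKa measured by potentiometric titration in water containing a few milliliters of methanol, with a glass electrode.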
Series [9] has as its system Rattus norvegicus. The experiment in a line: In vivo activity against oxotremorine induced tremors in rat (iv).

Structures are written as SMILES.

Sequence of Muscarinic acetylcholine receptor M3 (P08483 whole entry): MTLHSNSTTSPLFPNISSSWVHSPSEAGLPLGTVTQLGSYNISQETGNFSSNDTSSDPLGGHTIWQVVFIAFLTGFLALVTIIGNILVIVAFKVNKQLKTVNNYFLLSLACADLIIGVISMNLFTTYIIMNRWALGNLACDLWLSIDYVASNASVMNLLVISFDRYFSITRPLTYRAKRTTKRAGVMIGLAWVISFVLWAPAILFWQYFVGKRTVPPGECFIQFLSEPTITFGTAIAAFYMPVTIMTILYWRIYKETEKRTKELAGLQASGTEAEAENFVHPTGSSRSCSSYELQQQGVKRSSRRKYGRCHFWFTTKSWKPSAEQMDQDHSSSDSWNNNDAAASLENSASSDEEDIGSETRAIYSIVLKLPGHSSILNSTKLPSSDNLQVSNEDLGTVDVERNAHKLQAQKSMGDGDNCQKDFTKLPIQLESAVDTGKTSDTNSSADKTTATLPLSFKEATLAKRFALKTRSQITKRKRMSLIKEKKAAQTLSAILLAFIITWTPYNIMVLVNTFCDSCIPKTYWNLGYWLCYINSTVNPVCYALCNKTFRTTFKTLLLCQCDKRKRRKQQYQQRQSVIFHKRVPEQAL

A word on the Kd: it is the equilibrium constant for the complex coming apart. Read a low Kd as tighter binding. As usually defined, the ED50 is the midpoint of the dose-response relation. By pKa is commonly meant the negative logarithm of the acid dissociation constant. Read a high pKa as a group that holds its proton tightly. In the case of `CC(=N)N1C2CC(OC(=O)C(CO)c3ccccc3)CC1C1OC12.Cl` (centres undefined), the Kd worked out at 3.4 nM in series [1], 3.5 nM in series [2] and 6.7 nM in series [7]. The values for the ED50 in the series with Rattus norvegicus [3], in the series on Rattus norvegicus [6] and with Rattus norvegicus [9] were 4.1 µg/kg, 3.9 µg/kg and 1700 µg/kg, respectively. Also, the Kb in the series listed under Cavia porcellus [4] came out at 5.02 nM; in the series filed under Cavia porcellus [5], 1.55 nM. The molecule also returned a pKa in [8] of 10.7.

With `CN1[C@@H]2CC[C@H]1C[C@@H](OC(=O)C(CO)c1ccccc1)C2` (some centres undefined) [ATROPINE], the results for the ED50 in the series with Rattus norvegicus [3], in the series on Rattus norvegicus [6] and with Rattus norvegicus [9] were 8.6 µg/kg, 4.5 µg/kg and 453 µg/kg, respectively. The Kb amounted to 0.66 nM in the series listed under Cavia porcellus [4] and 3.16 nM in the series listed under Cavia porcellus [5].

In the case of `Cl.N=CN1C2CCC1CC(OC(=O)C(CO)c1ccccc1)C2` (centres undefined), the figures for the dissociation constant Kd in [1], in series [2] and in [7] were 1.1 nM, 1.4 nM and 1.6 nM, respectively. Moreover, the ED50 was 3.9 µg/kg with Rattus norvegicus [3], 3.5 µg/kg in the series with Rattus norvegicus [6] and over 10000 µg/kg in the series on Rattus norvegicus [9]. In addition, the Kb in the series filed under Cavia porcellus [4] stood at 1.59 nM; in the series listed under Cavia porcellus [5] it was 0.72 nM. Also, in series [8], the pKa came to 10.3.

`Cl.N=CN1C2CC(OC(=O)C(CO)c3ccccc3)CC1C1OC12` (centres undefined): the results for the Kd in series [1], in [2] and in series [7] were 3.6 nM, 5 nM and 10 nM, respectively. Besides, the ED50 in the series on Rattus norvegicus [3] came to 2.45 µg/kg; with Rattus norvegicus [6], 6.1 µg/kg; in the series on Rattus norvegicus [9], 1300 µg/kg. Besides, the Kb turned out to be 6.55 nM in the series listed under Cavia porcellus [4] and 1.68 nM in the series listed under Cavia porcellus [5]. This molecule yielded a pKa in series [8] of 9.78.

With `CCCC[N+]1(C)C2CC(OC(=O)C(CO)c3ccccc3)CC1C1OC12.[Br-]` (centres undefined), the figures for the dissociation constant Kd in series [1], in series [2] and in [7] were 300 nM, 220 nM and 220 nM, respectively. Moreover, the ED50 is 385 µg/kg with Rattus norvegicus [3], 52.9 µg/kg in the series on Rattus norvegicus [6] and over 3000 µg/kg in the series on Rattus norvegicus [9]. Moreover, the results for the Kb in the series filed under Cavia porcellus [4] and in the series filed under Cavia porcellus [5] were 58.4 nM and 56.3 nM, respectively.

Regarding `Cl.N=C(N)N1C2CCC1CC(OC(=O)C(CO)c1ccccc1)C2` (centres undefined), the results for the Kd in [1], in [2] and in series [7] were 7 nM, 2.5 nM and 11 nM, respectively. The ED50 in the series with Rattus norvegicus [3] is 5.8 µg/kg; in the series on Rattus norvegicus [6], 9.8 µg/kg; in the series with Rattus norvegicus [9], over 3000 µg/kg. The Kb came out at 3.06 nM in the series listed under Cavia porcellus [4] and 1.92 nM in the series filed under Cavia porcellus [5]. For the same molecule, the pKa in [8] was found to be 11.6.

With `C[N+]1(C)C2CC(OC(=O)C(CO)c3ccccc3)CC1C1OC12` (centres undefined), the Kb in the series filed under Cavia porcellus [4] is 0.38 nM; in the series filed under Cavia porcellus [5] it was 0.17 nM.

For the molecule `CC(=N)N1C2CCC1CC(OC(=O)C(CO)c1ccccc1)C2.Cl` (centres undefined), the Kd is 2 nM in [1], 3.1 nM in series [2] and 10 nM in [7]. For the same molecule, the ED50 in the series on Rattus norvegicus [3] is 6.2 µg/kg; in the series on Rattus norvegicus [6] it was 3.3 µg/kg; in the series on Rattus norvegicus [9], over 10000 µg/kg. In addition, the figures for the Kb in the series filed under Cavia porcellus [4] and in the series filed under Cavia porcellus [5] were 3.17 nM and 1.61 nM, respectively. Further, in series [8], the pKa worked out at 10.9.

In series [8], `O=C(O[C@@H]1C[C@@H]2N[C@H](C1)[C@@H]1O[C@@H]12)[C@H](CO)c1ccccc1` came in with a pKa of 7.09.

Regarding `CN1[C@@H]2C[C@@H](OC(=O)[C@H](CO)c3ccccc3)C[C@H]1[C@@H]1O[C@@H]12` [SCOPOLAMINE], the ED50 was found to be 2.6 µg/kg in the series with Rattus norvegicus [3], 5.8 µg/kg in the series with Rattus norvegicus [6] and 11 µg/kg with Rattus norvegicus [9]. Moreover, the results for the Kb in the series filed under Cavia porcellus [4] and in the series listed under Cavia porcellus [5] were 0.17 nM and 0.4 nM, respectively.

For the molecule `C[N+]1(C)[C@@H]2CC[C@H]1C[C@@H](OC(=O)C(CO)c1ccccc1)C2` (some centres undefined) [ATROPINE METHYLBROMIDE], the Kd in series [2] is 2.6 nM; in series [7] it was 2.7 nM. Moreover, the Kb in the series listed under Cavia porcellus [4] was determined as 1.29 nM; in the series filed under Cavia porcellus [5], 0.71 nM.

As to `Cl.N=C(N)N1C2CC(OC(=O)C(CO)c3ccccc3)CC1C1OC12` (centres undefined), the Kd in series [1] came out at 7.5 nM; in [2], 4.5 nM; in series [7], 23 nM. Moreover, the ED50 is 18.8 µg/kg in the series with Rattus norvegicus [3], 18.6 µg/kg in the series on Rattus norvegicus [6] and over 3000 µg/kg in the series with Rattus norvegicus [9]. In addition, the Kb in the series listed under Cavia porcellus [4] was determined as 16.4 nM; in the series listed under Cavia porcellus [5], 5.18 nM. In addition, the pKa in series [8] came to 10.8.

The record behind these values is ChEMBL document CHEMBL1124864, “Synthesis and biological evaluation of new antimuscarinic compounds with amidine basic centers. A useful bioisosteric replacement of classical cationic heads” (J Med Chem, 1990).
